Calls of active or inactive are those of the source.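 The calls were made as follows, unless noted: active = potentiation averaged over duplicate wells exceeding buffer-only control mean by more than 3 SD; inactive = the rest.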

Sequence of Potassium voltage-gated channel subfamily KQT member 1 (Homo sapiens) (P51787 whole entry, looked up): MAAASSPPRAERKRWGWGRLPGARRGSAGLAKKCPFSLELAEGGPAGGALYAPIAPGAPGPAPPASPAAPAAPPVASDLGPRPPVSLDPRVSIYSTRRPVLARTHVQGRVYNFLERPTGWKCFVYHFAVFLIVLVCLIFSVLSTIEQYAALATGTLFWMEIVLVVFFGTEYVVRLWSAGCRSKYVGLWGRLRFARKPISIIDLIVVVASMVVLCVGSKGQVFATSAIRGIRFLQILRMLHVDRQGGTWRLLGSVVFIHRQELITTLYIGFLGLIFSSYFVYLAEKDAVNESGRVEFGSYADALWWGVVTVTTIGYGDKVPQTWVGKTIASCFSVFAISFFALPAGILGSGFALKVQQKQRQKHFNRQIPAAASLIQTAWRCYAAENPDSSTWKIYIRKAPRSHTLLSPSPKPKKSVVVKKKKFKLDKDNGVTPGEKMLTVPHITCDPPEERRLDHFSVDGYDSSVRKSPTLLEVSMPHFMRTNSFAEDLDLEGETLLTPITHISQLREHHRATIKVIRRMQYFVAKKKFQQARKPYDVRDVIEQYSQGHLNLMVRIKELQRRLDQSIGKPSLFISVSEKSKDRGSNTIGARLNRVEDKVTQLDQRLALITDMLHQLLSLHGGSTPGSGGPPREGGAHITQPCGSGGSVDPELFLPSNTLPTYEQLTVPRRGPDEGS

Tested on in the first assay: not listed separately
Nature of the assay: nonspecific flux increase, KCNQ1-free cells – parental CHO cells, counter-screen for KCNQ1 potentiator project (AID 493006;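 active = duplicate-averaged activation above buffer control mean plus 5 SD of those controls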;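 as to activation: fluorescence ratio of max minus min over baseline after K+ and Tl+ depolarization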). The following applies: parental CHO-K1 cells, FluxOR thallium flux, at 10 µM; active compounds read high. The procedure, abridged: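 Material: parental CHO-K1 cells, FluxOR dye-loaded; Also added: Potassium/thallium depolarization pulse; Schedule: overnight 37 °C plating, 90 min dye, 20 min dark compound; Signal: kinetic FluxOR fluorescence, 10 s baseline, 110 s after stimulus.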
Take `CCc1ccc(NC(=O)C(=O)NNC(=O)c2cccs2)cc1`: the activation was 360% (active).

Consider `Cc1ccc(/C=N/NC(=O)c2cc3ccccc3cc2O)o1`, for which the activation is 482% (active).

Regarding `CCn1c(=S)[nH]c2sc3c(c2c1=O)CCCCC3`, the activation is 516% (active).

As for `Cc1[nH][nH]c(=O)c1C(c1ccc(-c2ccc(Cl)cc2)o1)c1c(C)[nH][nH]c1=O`, the outcome was inactive.

For the molecule `CCn1c2ccccc2c2cc(NC(=O)CNC)ccc21`, the result was inactive.

Consider `Cc1cccc(NC(=S)NC(=O)c2ccc(Br)o2)c1`, for which the activation was 204% (active).

For `CCn1c(O)c(N=NC2=NC(=O)CS2)c2cc(C)ccc21`, the activation is 244% (active).

As for `CC1=C/C(=N\OS(=O)(=O)c2ccccc2)C=CC1=O`, the outcome was inactive.

For `Oc1c(Cl)cc(Cl)cc1/C=N/c1ncn[nH]1`, the activation was 232% (active).

For the molecule `CCC1(C)Cc2c(sc3[nH]c(=S)n(Cc4ccccc4)c(=O)c23)CO1` (stereo not given), the activation was 294% (active).

As to `CCOC(=O)c1c(NC(=S)NC)sc2c1CCCC2`, the activation was 318% (active).

`CCn1cc(CN2CCC(C(=O)Nc3cccc(-c4cccc(Cl)c4)c3)CC2)cn1`: the result was inactive.

Consider `CS(=O)(=O)c1sc(C(=O)NC(=S)Nc2ccc(OC(F)(F)F)cc2)c2c1C=CCC2`, for which the outcome was inactive.

As to `CCOC(=O)c1sc(=S)n2c1[nH]c(=O)c1ccc(C(=O)OC)cc12`, the activation was 383% (active).

For the next assay, the target named is Potassium voltage-gated channel subfamily KQT member 1 (Homo sapiens) (UniProt P51787). In words: enhancement of KCNQ1 channel thallium flux – FluxOR thallium flux, CHO cells, duplicates, confirmation (AID 493007).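 As to outcome: cells depolarized by a potassium plus thallium sulfate stimulus after compound.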 To be noted: KCNQ1 cell line, FluxOR thallium flux fluorescence, at 10 µM; active compounds read high, % of reference activator effect, buffer zero. Summed up:
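System: KCNQ1-expressing CHO cell line; technique: kinetic thallium influx fluorescence with FluxOR dye, 10 s baseline, 110 s post-stimulus; timing: dye 90 min then compound 20 min, both at room temperature; controls: buffer-only wells as 0% and R-L3 activator as 100%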
For `CCc1ccc(NC(=O)C(=O)NNC(=O)c2cccs2)cc1`, the potentiation was 159% (active).

As for `Cc1ccc(/C=N/NC(=O)c2cc3ccccc3cc2O)o1`, the potentiation is 140% (active).

For `CCn1c(=S)[nH]c2sc3c(c2c1=O)CCCCC3`, the potentiation was 258% (active).

In the case of `Cc1[nH][nH]c(=O)c1C(c1ccc(-c2ccc(Cl)cc2)o1)c1c(C)[nH][nH]c1=O`, the potentiation was 27.5% (active).

Consider `CCn1c2ccccc2c2cc(NC(=O)CNC)ccc21`, for which the outcome was inactive.

As for `Cc1cccc(NC(=S)NC(=O)c2ccc(Br)o2)c1`, the potentiation was 72% (active).

Take `CCn1c(O)c(N=NC2=NC(=O)CS2)c2cc(C)ccc21`: the potentiation was 112% (active).

With `CC1=C/C(=N\OS(=O)(=O)c2ccccc2)C=CC1=O`, the result was inactive.

For the molecule `Oc1c(Cl)cc(Cl)cc1/C=N/c1ncn[nH]1`, the potentiation is 41.5% (active).

Take `CCC1(C)Cc2c(sc3[nH]c(=S)n(Cc4ccccc4)c(=O)c23)CO1` (stereo not given): the potentiation is 190% (active).

For the molecule `CCOC(=O)c1c(NC(=S)NC)sc2c1CCCC2`, the potentiation was 73% (active).

As for `CCn1cc(CN2CCC(C(=O)Nc3cccc(-c4cccc(Cl)c4)c3)CC2)cn1`, the result was inactive.

Turning to `CS(=O)(=O)c1sc(C(=O)NC(=S)Nc2ccc(OC(F)(F)F)cc2)c2c1C=CCC2`, the potentiation was 92% (active).

As to `CCOC(=O)c1sc(=S)n2c1[nH]c(=O)c1ccc(C(=O)OC)cc12`, the potentiation is 108% (active).

Another assay deals with Potassium voltage-gated channel subfamily KQT member 2 (Rattus norvegicus) (UniProt O88943). Nature of the assay: KCNQ2 thallium flux enhancement – KCNQ2-CHO-K1 cells, selectivity assay for KCNQ1 potentiator project (AID 493009;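 active = mean duplicate potentiation above the buffer control mean plus 5 SD of buffer wells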;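 also: assay conditions were tuned for KCNQ1 rather than KCNQ2 modulators; signal is max minus min fluorescence divided by baseline after thallium stimulus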). The following applies: FluxOR thallium flux fluorescence, at 10 µM; active compounds read high, scaled: buffer 0, activator control 100.
Sequence of Potassium voltage-gated channel subfamily KQT member 2 (Rattus norvegicus) (O88943 whole entry, looked up): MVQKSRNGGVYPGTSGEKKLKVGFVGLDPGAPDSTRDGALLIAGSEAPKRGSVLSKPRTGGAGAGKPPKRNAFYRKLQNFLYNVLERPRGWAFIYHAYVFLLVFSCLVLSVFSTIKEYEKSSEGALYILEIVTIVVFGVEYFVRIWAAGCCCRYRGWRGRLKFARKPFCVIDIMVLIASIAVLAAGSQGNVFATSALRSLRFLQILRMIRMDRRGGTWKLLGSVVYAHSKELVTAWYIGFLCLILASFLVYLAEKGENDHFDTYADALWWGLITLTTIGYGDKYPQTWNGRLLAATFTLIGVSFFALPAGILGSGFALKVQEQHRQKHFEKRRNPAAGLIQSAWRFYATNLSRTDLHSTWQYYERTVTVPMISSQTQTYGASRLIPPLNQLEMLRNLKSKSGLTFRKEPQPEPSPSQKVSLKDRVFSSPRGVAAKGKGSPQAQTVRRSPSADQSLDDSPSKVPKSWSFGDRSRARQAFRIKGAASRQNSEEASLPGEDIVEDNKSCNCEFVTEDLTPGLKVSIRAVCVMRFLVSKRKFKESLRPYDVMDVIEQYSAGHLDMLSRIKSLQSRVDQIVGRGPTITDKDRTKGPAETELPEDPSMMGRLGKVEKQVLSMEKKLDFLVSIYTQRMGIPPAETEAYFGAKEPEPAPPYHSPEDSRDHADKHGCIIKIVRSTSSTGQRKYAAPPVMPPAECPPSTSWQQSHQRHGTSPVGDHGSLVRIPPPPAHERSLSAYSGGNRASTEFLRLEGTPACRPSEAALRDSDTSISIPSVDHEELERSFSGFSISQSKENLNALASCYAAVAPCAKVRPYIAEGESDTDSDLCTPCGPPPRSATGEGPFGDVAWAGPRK
Turning to `CCc1ccc(NC(=O)C(=O)NNC(=O)c2cccs2)cc1`, the potentiation was 421% (active).

In the case of `Cc1ccc(/C=N/NC(=O)c2cc3ccccc3cc2O)o1`, the potentiation is 506% (active).

In the case of `CCn1c(=S)[nH]c2sc3c(c2c1=O)CCCCC3`, the potentiation is 530% (active).

For `Cc1[nH][nH]c(=O)c1C(c1ccc(-c2ccc(Cl)cc2)o1)c1c(C)[nH][nH]c1=O`, the outcome was inactive.

For `CCn1c2ccccc2c2cc(NC(=O)CNC)ccc21`, the outcome was inactive.

As to `Cc1cccc(NC(=S)NC(=O)c2ccc(Br)o2)c1`, the potentiation was 272% (active).

For the molecule `CCn1c(O)c(N=NC2=NC(=O)CS2)c2cc(C)ccc21`, the potentiation was 310% (active).

With `CC1=C/C(=N\OS(=O)(=O)c2ccccc2)C=CC1=O`, the outcome was inactive.

As for `Oc1c(Cl)cc(Cl)cc1/C=N/c1ncn[nH]1`, the potentiation was 156% (active).

`CCC1(C)Cc2c(sc3[nH]c(=S)n(Cc4ccccc4)c(=O)c23)CO1` (stereo not given): the potentiation is 388% (active).

For `CCOC(=O)c1c(NC(=S)NC)sc2c1CCCC2`, the potentiation is 289% (active).

With `CS(=O)(=O)c1sc(C(=O)NC(=S)Nc2ccc(OC(F)(F)F)cc2)c2c1C=CCC2`, the potentiation was 168% (active).

As to `CCOC(=O)c1sc(=S)n2c1[nH]c(=O)c1ccc(C(=O)OC)cc12`, the potentiation is 351% (active).

The next assay concerns the target Potassium voltage-gated channel subfamily KQT member 1 (Homo sapiens) (UniProt P51787). In words: KCNQ1 activators by electrophysiology – IonWorks patch clamp, KCNQ1-CHO cells, orthogonal assay for KCNQ1 potentiator project, confirmation (AID 493184;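 active = current rise at least 3 SD above the untreated control mean in each of two repeat wells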;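 as to current potentiation: percent change of the same well's current before compound addition so 0% = no change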). To be noted: automated patch clamp current, at 10 µM; active compounds read high. Summed up:
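Test system: KCNQ1-expressing CHO cells. Medium: pH 7.4 external bath. Probe or stimulus: voltage step from -90 mV holding to +40 mV, 2,000 ms. Compound: 10 µM final, single point. Detection: automated perforated-patch electrophysiology. Read-out: percent current increase versus pre-compound level. Repeats: two replicates.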
For `CCc1ccc(NC(=O)C(=O)NNC(=O)c2cccs2)cc1`, the result was inactive.

Turning to `Cc1ccc(/C=N/NC(=O)c2cc3ccccc3cc2O)o1`, the result was inactive.

In the case of `CCn1c(=S)[nH]c2sc3c(c2c1=O)CCCCC3`, the result was inactive.

Take `Cc1[nH][nH]c(=O)c1C(c1ccc(-c2ccc(Cl)cc2)o1)c1c(C)[nH][nH]c1=O`: the outcome was inactive.

For `CCn1c2ccccc2c2cc(NC(=O)CNC)ccc21`, the outcome was inactive.

Consider `Cc1cccc(NC(=S)NC(=O)c2ccc(Br)o2)c1`, for which the result was inactive.

Consider `CCn1c(O)c(N=NC2=NC(=O)CS2)c2cc(C)ccc21`, for which the result was inactive.

As to `CC1=C/C(=N\OS(=O)(=O)c2ccccc2)C=CC1=O`, the result was inactive.

Take `Oc1c(Cl)cc(Cl)cc1/C=N/c1ncn[nH]1`: the outcome was inactive.

On to `CCC1(C)Cc2c(sc3[nH]c(=S)n(Cc4ccccc4)c(=O)c23)CO1` (stereo not given), for which the current potentiation was 15.1% (active).

In the case of `CCOC(=O)c1c(NC(=S)NC)sc2c1CCCC2`, the outcome was inactive.

Take `CCn1cc(CN2CCC(C(=O)Nc3cccc(-c4cccc(Cl)c4)c3)CC2)cn1`: the result was inactive.

`CS(=O)(=O)c1sc(C(=O)NC(=S)Nc2ccc(OC(F)(F)F)cc2)c2c1C=CCC2`: the result was inactive.

In the case of `CCOC(=O)c1sc(=S)n2c1[nH]c(=O)c1ccc(C(=O)OC)cc12`, the outcome was inactive.

Source of the values: PubChem BioAssay.
